From PubChem BioAssay
Shown are actives, neighbours in structure and some others; about 5.3% of the full set was active somewhere.
Calb FLC: C. albicans growth modulation with fluconazole | C. albicans CaCi-2 (fluconazole-resistant clinical isolate) + fluconazole, Alamar Blue growth, 48 h | growth inhibition, % (no concentration beside the values) | 300,000 tested, 0.57% active | AID 1979;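 active = growth inhibition above about 58% in most replicates, limit read from the data, passing the limit was not always enough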;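 note: all wells also contain fluconazole at 8 µg/ml as a sub-toxic cotreatment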
NLRP3 yeast inh: NALP3 inhibition in yeast. Yeast reconstituted NLRP3/ASC/caspase-1, beta-gal luminescence, 24 h. 330,000 tested, 0.39% active. inhibition, % at 10 µM;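 active = inhibition of 50% or more; inactive = inhibition below 50%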
CSC inhib: blocks cancer stem cells; 300,000 tested, 1.1% active; cancer stem cell-like cells viability, luminescence; AID 2717; inhibition, % at 7.5 µM; in the data active = inhibition above about 75%; tested in HMLE shEcad cells
Beta cell apopt: blocks beta cell apoptosis | INS-1E cytokine-induced death, ATP luminescence, 48 h; percent of positive-control rescue, neutral wells zero | 300,000 tested, 0.8% active | protection from apoptosis, % (test concentration not listed);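 active = Every replicate reaches about 75%, or at least half do and their mean reaches it too, limit read from the data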;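 note: higher means more ATP so stronger rescue from cytokine killing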
T cruzi inh: T. cruzi replication inhibition; T. cruzi beta-gal in NIH3T3, luminescence, 90 h; inhibition, % (test concentration not listed); 300,000 tested, 1.4% active; AID 1885;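 active = mean inhibition across valid replicates above about 55%, limit read from the data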;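 note: signal also drops with host cell toxicity which is not excluded here; higher percent means less beta-gal luminescence so fewer parasites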
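Material: NIH/3T3 host cells with β-galactosidase reporter T. cruzi; Input: 5,000 host fibroblasts per well; Medium: DMEM, 2% fetal bovine serum; Compound: 50 nL DMSO compound solution per well; Schedule: 3 h host attachment, then at least 90 h co-culture; Detection: luminescent β-galactosidase signal after 60 min lysis.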
Mdm2-MdmX inh: disrupts the human Mdm2-MdmX interaction; O15151+Q00987; SaOS-2 split-luciferase Mdm2/MdmX complementation, luminescence; inhibition, % at 8 µM; 330,000 tested, 3% active;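 active = inhibition of at least 50% at 8 µM in the primary screen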
Target sequence (O15151 whole entry, looked up): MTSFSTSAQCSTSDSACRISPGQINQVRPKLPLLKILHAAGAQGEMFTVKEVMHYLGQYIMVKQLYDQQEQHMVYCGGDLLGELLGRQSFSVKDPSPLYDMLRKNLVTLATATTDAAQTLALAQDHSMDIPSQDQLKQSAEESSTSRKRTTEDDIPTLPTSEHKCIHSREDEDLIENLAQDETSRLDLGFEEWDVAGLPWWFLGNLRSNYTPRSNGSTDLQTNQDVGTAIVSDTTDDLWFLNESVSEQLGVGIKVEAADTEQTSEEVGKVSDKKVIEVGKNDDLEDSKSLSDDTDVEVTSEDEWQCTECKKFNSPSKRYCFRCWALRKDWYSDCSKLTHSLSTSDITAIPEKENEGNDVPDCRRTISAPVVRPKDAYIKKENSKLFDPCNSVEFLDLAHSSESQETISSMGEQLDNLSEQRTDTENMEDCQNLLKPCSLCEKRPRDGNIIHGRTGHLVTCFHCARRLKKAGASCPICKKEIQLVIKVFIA
Target sequence (Q00987 whole entry, looked up): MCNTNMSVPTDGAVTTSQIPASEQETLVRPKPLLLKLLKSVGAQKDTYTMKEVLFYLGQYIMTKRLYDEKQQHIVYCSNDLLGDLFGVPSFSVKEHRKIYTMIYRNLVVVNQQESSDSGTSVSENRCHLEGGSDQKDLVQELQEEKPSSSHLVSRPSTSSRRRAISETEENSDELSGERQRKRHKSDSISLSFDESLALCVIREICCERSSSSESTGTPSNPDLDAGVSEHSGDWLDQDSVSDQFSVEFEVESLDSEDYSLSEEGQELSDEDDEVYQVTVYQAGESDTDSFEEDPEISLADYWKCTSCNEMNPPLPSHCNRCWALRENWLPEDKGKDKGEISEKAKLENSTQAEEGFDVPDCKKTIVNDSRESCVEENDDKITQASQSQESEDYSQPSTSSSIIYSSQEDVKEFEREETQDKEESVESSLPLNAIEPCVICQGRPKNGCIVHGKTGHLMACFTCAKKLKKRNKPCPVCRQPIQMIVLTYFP
Hits are given with their value; . = inactive; ? = inconclusive; / = no result given.

SMILES | Calb FLC | NLRP3 yeast inh | CSC inhib | Beta cell apopt | T cruzi inh | Mdm2-MdmX inh
O=C(c1cc([N+](=O)[O-])cc([N+](=O)[O-])c1)N1CCCc2ccccc21 | . | . | . | . | 73.2 | .
O=C(COC(=O)c1ccc2c(c1[N+](=O)[O-])C(=O)c1ccccc1C2=O)NC1CC1 | . | . | . | . | 66.0 | .
Cc1cc(C)c(NS(=O)(=O)c2cccc3cccnc23)c(C)c1 | 73 | . | . | . | . | .
Fc1ccccc1Cc1noc(CN2CCN(C/C=C/c3ccccc3)CC2)n1 | . | . | . | . | 66.8 | .
CN(CCOc1ccccc1)CC(=O)Nc1ccc(S(=O)(=O)N2CCCC2)cc1 | . | . | . | . | 57 | .
CCCCCCCCCc1nc2sc3c(c2c(=O)n1NC(=O)c1ccccc1[N+](=O)[O-])CC(C)(C)OC3 | . | . | 107.4 | . | . | .
CC(=O)c1ccc(OCC(=O)N(C2CCCCC2)C2CCS(=O)(=O)C2)cc1 (configuration not stated) | . | . | . | . | . | .
O=C(Nc1cccc2ncccc12)c1cc([N+](=O)[O-])ccc1Cl | . | . | / | / | . | .
COCCNC(=O)c1ccc2c(c1)S(=O)(=O)c1cc(Cl)ccc1C2=O | / | . | . | . | / | .
COc1ccccc1OCC(=O)N/N=C/C=C/c1ccc([N+](=O)[O-])o1 | 94 | . | . | . | 58 | .
CC(C)(C)c1ccccc1OCCCCCn1ccnc1 | . | . | . | . | 61 | .
COc1ccccc1/C=C/c1nc2ccc(OC(C)=O)cc2c(=O)o1 | . | . | . | . | . | .
COc1cccc(NC(=O)C(C)NS(=O)(=O)c2ccc(Br)cc2)c1 (configuration not stated) | . | . | . | . | . | .
O=C(c1ccc2nccnc2c1)N1CCN(c2cccc(C(F)(F)F)c2)CC1 | / | . | . | . | / | .
COC(=O)c1cc(NC(=O)CN(C)Cc2ccccc2)cc(C(=O)OC)c1 | . | . | . | . | . | .
O=C(CC1SC(=Nc2ccccc2)N(CCc2c[nH]c3ccccc23)C1=O)Nc1ccccc1F (configuration not stated) | . | . | 81.1 | . | . | .
O=S(=O)(c1cc(F)ccc1F)N1CCN(c2ncnc3ccccc23)CC1 | / | . | . | 104 | / | .
Cc1ccc2c(c1)C1CN(C)CCC1N2C(=O)c1cccc(S(=O)(=O)N2CC(C)CC(C)C2)c1 (configuration not stated) | . | . | . | . | 80 | .
Cc1cc(C)cc(NC(=O)Nc2ccc(NC(=O)c3ccccc3O)cc2)c1 | . | . | 92.0 | . | . | .
COc1ccc(S(=O)(=O)N2CCOCC2)cc1NC(=O)COc1ccc(C)cc1 | / | . | . | . | / | .
COc1cc(NC(=O)c2ccccc2)c(OC)cc1NC(=O)CN1C(=O)NC2(CCCCC2C)C1=O (configuration not stated) | / | . | / | . | / | .
Cc1ccc(C)c2nc3sc(C(=O)N4CCCc5ccccc54)c(N)c3cc12 | . | . | . | . | 65.9 | .
COCCCNC(=O)Cn1c(=O)n(CCCCCC(=O)Nc2ccccc2)c(=O)c2sccc21 | . | . | . | . | . | .
O=C(Nc1ncc(Cc2cccc(C(F)(F)F)c2)s1)c1ccc(-c2cccc([N+](=O)[O-])c2)o1 | . | . | . | . | 62 | .
COC(=O)C[C@](O)(CCCC(C)(C)O)C(=O)O[C@@H]1C(OC)=C[C@]23CCCN2CCc2cc4c(cc2[C@H]13)OCO4 | / | / | 98.3 | 77.9 | . | /
SMILES | Calb FLC | NLRP3 yeast inh | CSC inhib | Beta cell apopt | T cruzi inh | Mdm2-MdmX inh
CCOc1ccc(-n2c(SCC(=O)N3CCc4ccccc43)nnc2-c2c[nH]c3ccccc23)cc1 | . | . | . | . | . | .
O=C(Nc1ccccc1)OCN1C(=O)c2ccccc2C1=O | 68.8 | . | . | . | . | .
Cc1ccccc1-n1nc(CSc2nc3ccccc3[nH]2)c(-c2ccccc2)c1N | . | . | . | . | . | .
CC(=O)c1ccc(N2CCN(c3ccc(S(=O)(=O)NCCN(C)C)cc3[N+](=O)[O-])CC2)cc1 | . | . | . | . | 59 | .
O=C(NNC(=O)c1ccc(Cl)s1)c1csc(N2CCOCC2)n1 | . | . | . | . | . | .
CC1CC(C)CN(S(=O)(=O)c2ccc(C(=O)NCCCn3ccnc3)cc2)C1 (configuration not stated) | . | . | 101 | 114 | . | .
COC(=O)c1ccsc1NC(=O)c1ccccc1 | . | . | . | / | . | .
O=C1N/C(=N\N=C\c2ccccn2)SC1Cc1cccc(SC(F)F)c1 (configuration not stated) | ? | . | 111 | . | 69 | .
O=C(Cc1ccc(Cl)cc1)Nc1ncc([N+](=O)[O-])s1 | . | / | / | / | 93.7 | /
O=C(Nc1ccccc1N1CCCC1)c1ccc([N+](=O)[O-])o1 | . | . | . | . | 62 | .
COC(=O)c1ccc(COc2ccc(/C=N/NC(N)=S)cc2)o1 | . | . | . | . | 55 | .
O=C(Cn1nnc(-c2ccccc2)n1)N/N=C/c1cccc([N+](=O)[O-])c1 | . | . | . | . | . | .
O=C(CCn1c(=S)oc2ccccc21)NC1CCCCC1 | . | . | . | . | . | .
O=C(CSc1nnc(-c2ccc(F)cc2)c2ccccc12)Nc1cccc(Cl)c1 | . | . | . | . | 60 | .
CCC1CCc2c(c3ccccc3[nH]c2=O)O1 (configuration not stated) | . | . | / | . | . | .
O=C(Cn1nc(-c2ccccc2)c2ccccc2c1=O)Nc1ccc(O)cc1 | . | . | . | . | . | .
COc1ccc2[nH]c3nc(SCc4nnc(-c5ccccc5)o4)nnc3c2c1 | . | . | . | . | . | .
N/C(=N\N=C/c1ccc(Br)cc1)N/N=C\c1ccc(Br)cc1 | . | . | 103 | . | . | .
O=[N+]([O-])c1ccc(N/N=C/c2sc(N3CCOCC3)nc2-c2ccccc2)c(S(=O)(=O)Nc2ccc(Cl)cc2)c1 | . | / | / | / | 84 | /
COC(=O)c1ccccc1NC(=O)C1=CC(c2cccs2)=NS(=O)(=O)N1C | . | . | / | . | . | .
CCn1c(SCC(=O)N(C(C)C)C(C)C)nnc1-c1cc2ccccc2cc1O | . | . | / | . | . | .
COCCCN1C(=O)C(=O)/C(=C(/O)c2ccc(OCC(C)C)cc2C)C1c1cccnc1 (configuration not stated) | 106 | . | . | . | . | .
COc1cccc2sc(=NC(=O)CS(=O)(=O)c3ccc(F)cc3)n(C)c12 | . | . | . | / | 55 | .
Cc1noc(C)c1CSc1nnc2n(-c3ccccc3)c(=O)c3ccccc3n12 | . | . | . | . | . | .
Cc1ccnc(SCC(=O)c2ccc(Br)cc2)c1C#N | . | . | / | . | 74 | .
C/C(=N\Nc1cc(C(F)(F)F)ccc1Cl)c1ccccc1O | . | . | 77 | . | . | .
Oc1ccc(N2CCN(c3nc(-c4cccs4)nc4ccccc34)CC2)cc1 | . | . | 86.9 | . | . | .
Clc1ccc(CSc2nnc(-c3cccnc3)n2Cc2ccco2)c(Cl)c1 | . | . | 86 | . | . | .
